In brackets after ≈: the same amount, converted by molar mass.
How the values were obtained:
Mus musculus [1] = species: Mus musculus; test: animal or person; settings: C57BL/6, po, read-out: INH
Rattus norvegicus [2] = test: Oral bioavailability in Brown Norway rat at 3 mg/kg by LC-MS/MS analysis; assay type: ADME, organism-based; settings: in vivo
Plasma [3] = test: Dose normalized plasma concentration in Brown Norway rat plasma at 6 mg/kg, po measured at 24 hrs by LC-MS/MS analysis; assay type: ADME, organism-based; settings: in vivo
[4] = Dose normalized AUC (0 to 24 hrs) in Brown Norway rat posteior eye cup at 6 mg/kg, po; assay type: ADME, organism-based; settings: in vivo
Rattus norvegicus [5] = test: AUC (0 to 8 hrs) in Brown Norway rat at 3 mg/kg, po by LC-MS/MS analysis; assay type: ADME, organism-based; parameters: dose 3 mg/kg, time < 8 hr, route oral; settings: in vivo
[6] = Dose normalized drug uptake in Brown Norway rat retina at 6 mg/kg, po by LC-MS/MS analysis; assay type: ADME, organism-based; settings: in vivo
[7] = Dose normalized AUC (0 to 24 hrs) in Brown Norway rat retina at 6 mg/kg, po; assay type: ADME, organism-based; settings: in vivo
[8] = Dose normalized Cmax in Brown Norway rat posteior eye cup at 6 mg/kg, po; assay type: ADME, organism-based; settings: in vivo
[9] = Half life in Brown Norway rat at 3 mg/kg, po or 1 mg/kg, iv by LC-MS/MS analysis; assay type: ADME, organism-based; settings: in vivo
[10] = Volume of distribution at steady state in Brown Norway rat at 3 mg/kg, po or 1 mg/kg, iv by LC-MS/MS analysis; assay type: ADME, organism-based; settings: in vivo, read-out: Vdss
Plasma [11] = test: Dose normalized AUC (0 to 24 hrs) in Brown Norway rat plasma at 6 mg/kg, po; assay type: ADME, organism-based; settings: in vivo
Rattus norvegicus [12] = test: Antiangiogenic activity in po dosed Brown Norway rat laser-induced choroidal neovascularization model assessed as inhibition of neovascular lesion formation administered qd for 14 days by microscopic analysis; assay type: functional; settings: 336 h
Procedure, shortened: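 Male Brown Norway rats, about 12 weeks old, dosed by oral gavage starting about 1 h before laser. Lesions were made under ketamine/xylazine i.p. (40–80 / 5–10 mg/kg) with 532 nm laser pulses (30 ms, 190 mW, 200 µm spot), about 4 lesions per eye and 10 rats per group. Vessels were labelled with i.v. 2,000 kD FITC dextran, eyes fixed in 4% paraformaldehyde, and CNV area measured blinded.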

[13] = target: Mast/stem cell growth factor receptor Kit (Homo sapiens, UniProt P10721); test: Inhibition of c-Kit (unknown origin)
Procedure, shortened: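 Selectivity measured in a 62-kinase panel, with results reported as IC50 (µM).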

Plasma [14] = test: Dose normalized Cmax in Brown Norway rat plasma at 6 mg/kg, po; assay type: ADME, organism-based; settings: in vivo
[15] = Dose normalized Cmax in Brown Norway rat retina at 6 mg/kg, po; assay type: ADME, organism-based; settings: in vivo
[16] = Dose normalized drug uptake in Brown Norway rat posteior eye cup at 6 mg/kg, po; assay type: ADME, organism-based; settings: in vivo
Mus musculus [17] = test: Antiangiogenic activity in po dosed C57BL/6 mouse laser-induced choroidal neovascularization assessed as inhibition of neovascular lesion formation administered qd for 6 days measured on day 7 by microscopic analysis; assay type: functional; settings: C57BL/6, po
[18] = Cmax in Brown Norway rat at 3 mg/kg, po or 1 mg/kg, iv by LC-MS/MS analysis; assay type: ADME, organism-based; settings: in vivo
[19] = Aqueous solubility of the compound at pH 6.8; settings: aqueous medium
[20] = Plasma concentration in mouse model of laser-induced choroidal neovascularization at 100 mg/kg, po bid for 7 days measured 16 hrs post last dose; assay type: ADME, organism-based
Mus musculus [21] = test: Antiangiogenic activity in mouse model of laser-induced choroidal neovascularization assessed as inhibition of neovascular lesion formation at 100 mg/kg, po bid for 7 days; assay type: functional; settings: 168 h

Sequence of Mast/stem cell growth factor receptor Kit (P10721 whole entry): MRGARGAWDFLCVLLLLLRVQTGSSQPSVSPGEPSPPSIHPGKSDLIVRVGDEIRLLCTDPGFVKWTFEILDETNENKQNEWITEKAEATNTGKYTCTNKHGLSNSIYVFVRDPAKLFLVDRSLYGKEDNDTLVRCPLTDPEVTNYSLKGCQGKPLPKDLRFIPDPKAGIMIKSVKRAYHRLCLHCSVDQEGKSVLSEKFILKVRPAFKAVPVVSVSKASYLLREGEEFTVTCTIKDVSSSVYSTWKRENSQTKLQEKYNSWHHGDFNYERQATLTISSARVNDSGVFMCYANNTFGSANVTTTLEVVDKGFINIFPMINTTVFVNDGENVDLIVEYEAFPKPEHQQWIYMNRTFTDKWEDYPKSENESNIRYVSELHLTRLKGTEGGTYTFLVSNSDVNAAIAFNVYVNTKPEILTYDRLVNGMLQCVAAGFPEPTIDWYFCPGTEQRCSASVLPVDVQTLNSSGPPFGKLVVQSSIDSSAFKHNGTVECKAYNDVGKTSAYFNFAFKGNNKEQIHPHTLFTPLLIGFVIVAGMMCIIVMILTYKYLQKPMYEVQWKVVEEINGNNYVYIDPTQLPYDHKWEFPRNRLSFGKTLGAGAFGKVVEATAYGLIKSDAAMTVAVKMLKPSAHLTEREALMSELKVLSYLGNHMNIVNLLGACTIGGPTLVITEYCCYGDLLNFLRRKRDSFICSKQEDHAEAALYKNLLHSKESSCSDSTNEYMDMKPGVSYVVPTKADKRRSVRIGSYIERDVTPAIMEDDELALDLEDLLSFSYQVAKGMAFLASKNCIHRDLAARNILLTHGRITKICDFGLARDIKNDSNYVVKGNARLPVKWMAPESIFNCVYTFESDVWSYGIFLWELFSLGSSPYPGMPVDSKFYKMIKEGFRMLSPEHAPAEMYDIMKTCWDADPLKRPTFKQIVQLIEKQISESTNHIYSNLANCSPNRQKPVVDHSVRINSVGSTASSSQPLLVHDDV

Compound `C[C@H]1NCc2ncnc(Oc3ccc4c(ccn4C(=O)Nc4cccc(C(F)(F)F)c4)c3)c21` has an inhibition in vivo at 10 mg/kg (Mus musculus [1]) of 0%.
`C[C@H]1Cc2c(ncnc2Oc2ccc3c(ccn3C(=O)Nc3cc(C4(C)CC4)n[nH]3)c2)CN1` gave an F (Rattus norvegicus [2]) of 81%, a Cp/dose (Plasma [3]) of 1.6 nM/mg/kg and an AUC/dose [4] of 22266 nM·h/mg/kg. For the same compound, the AUC (Rattus norvegicus [5]) was 2.49 µM·h, the Druguptake/dose [6] was 122 nM/mg/kg and the AUC/dose [7] was 3215 nM·h/mg/kg. The Cmax/dose [8] was 1067 nM/mg/kg, the half-life [9] was 2.3 h and the Vd [10] was 5.6 L/kg. It also gave an AUC/dose (Plasma [11]) of 598 nM·h/mg/kg, an ED50 (Rattus norvegicus [12]) of 2.9 mg/kg and an ED90 (Rattus norvegicus [12]) of 14.6 mg/kg. The IC50 [13] was 600 nM, the inhibition in vivo at 10 mg/kg (Mus musculus [1]) was 67% and the Cmax/dose (Plasma [14]) was 68 nM/mg/kg. The Cmax/dose [15] was 170 nM/mg/kg, the Druguptake/dose [16] was 1067 nM/mg/kg and the ED50 (Mus musculus [17]) was 3.4 mg/kg. For the same compound, the ED90 (Mus musculus [17]) was 19.6 mg/kg and the Cmax [18] was 0.514 µM.
For `C[C@@H]1Cc2c(ncnc2Oc2ccc3c(ccn3C(=O)Nc3cccc(C(F)(F)F)c3)c2)CN1`, the inhibition in vivo at 10 mg/kg (Mus musculus [1]) was 58%.
Work on `CC1(c2cc(NC(=O)n3ccc4cc(Oc5ncnc6c5CNC6)ccc43)n[nH]2)CC1` yielded an inhibition in vivo at 10 mg/kg (Mus musculus [1]) of 43% and a solubility [19] of 489 µM (≈ 203 µg/mL).
With `Cc1cncc(NC(=O)n2ccc3cc(Oc4ncnc5c4CCNC5)ccc32)c1` the solubility [19] was 190 µM (≈ 76.1 µg/mL).
With `CNCc1cc(Oc2ccc3c(ccn3C(=O)Nc3cccc(C(F)(F)F)c3)c2)ncn1` the inhibition in vivo at 10 mg/kg (Mus musculus [1]) was 67% and the solubility [19] was 64 µM (≈ 28.3 µg/mL).
For `CC(C)(C)c1cc(NC(=O)n2ccc3cc(Oc4ncnc5c4CCNC5)ccc32)n[nH]1`, the inhibition in vivo at 10 mg/kg (Mus musculus [1]) was 0% and the solubility [19] was 682 µM (≈ 294 µg/mL).
For `C[C@@H]1NCc2ncnc(Oc3ccc4c(ccn4C(=O)Nc4cccc(C(F)(F)F)c4)c3)c21`, the inhibition in vivo at 10 mg/kg (Mus musculus [1]) was 41%.
For `O=C(Nc1cccc(C(F)(F)F)c1)n1ccc2cc(Oc3ncnc4c3CCNC4)ccc21`, the inhibition in vivo at 10 mg/kg (Mus musculus [1]) was 87% and the solubility [19] was 84 µM (≈ 38.1 µg/mL).
In the case of `C[C@H]1Cc2c(ncnc2Oc2ccc3c(ccn3C(=O)Nc3cccc(C(F)(F)F)c3)c2)CN1`, the inhibition in vivo at 10 mg/kg (Mus musculus [1]) is reported as 96%, the ED50 (Mus musculus [17]) is reported as 3.6 mg/kg and the ED90 (Mus musculus [17]) is reported as 8.5 mg/kg.
`CC(C)c1cc(NC(=O)n2ccc3cc(Oc4ncnc5c4CNC5)ccc32)no1` showed an inhibition in vivo at 10 mg/kg (Mus musculus [1]) of 96% and a solubility [19] of 37 µM (≈ 15 µg/mL).
`O=C(Nc1cccc(C(F)(F)F)c1)n1ccc2cc(Oc3ncnc4c3CNC4)ccc21` showed an inhibition in vivo at 10 mg/kg (Mus musculus [1]) of 68%, an ED50 (Mus musculus [17]) of 6.9 mg/kg and an ED90 (Mus musculus [17]) of 31 mg/kg.
For `CC(C)(C)c1cc(NC(=O)n2ccc3cc(Oc4ncnc5c4CNC5)ccc32)on1`, the inhibition in vivo at 10 mg/kg (Mus musculus [1]) was 58% and the solubility [19] was 232 µM (≈ 97.1 µg/mL).
In the case of `C[C@H]1Cc2c(ncnc2Oc2ccc3c(ccn3C(=O)Nc3cc(C(C)(C)C)on3)c2)CN1`, the inhibition in vivo at 10 mg/kg (Mus musculus [1]) is reported as 96%.
`Cc1ccc(Nc2nccc(N(C)c3ccc4c(C)n(C)nc4c3)n2)cc1S(N)(=O)=O` [PAZOPANIB] showed a concentration at 16 h [20] of 13 µM and an inhibition in vivo at 100 mg/kg (Mus musculus [21]) of 93%.

Source: ChEMBL document CHEMBL3745705, “Discovery of Oral VEGFR-2 Inhibitors with Prolonged Ocular Retention That Are Efficacious in Models of Wet Age-Related Macular Degeneration” (J Med Chem, 2015)
